Laboratory results from ChEMBL document CHEMBL1667789, “Synthesis of 4H-chromene, coumarin, 12H-chromeno[2,3-d]pyrimidine derivatives and some of their antimicrobial and cytotoxicity activities” (2011).
The source made the active and inactive calls. The calls are words filed in the database; no cut-off is given here.

Assays:
[1] = test system: Candida albicans; test: Antifungal activity against Candida albicans ATCC 10231 at 25 ug/ml by agar diffusion method; format: functional; conditions: for zone of inhibition at 25 µg/mL: read-out: DIZ
Procedure, shortened: (§1)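 Agar diffusion on Sabouraud's agar. Fungal strains came from the NODCAR Microbiology laboratory culture collection. Mycostatine was the reference standard.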

[2] = test system: Bacillus subtilis; test: Antimicrobial activity against Bacillus subtilis ATCC 6633 at 25 ug/ml by agar diffusion method; format: functional; conditions: for zone of inhibition at 25 µg/mL: read-out: DIZ
Procedure, shortened: (§2)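 Agar diffusion on Mueller-Hinton agar. Bacterial strains came from the NODCAR Microbiology laboratory culture collection. Ampicillin was the reference standard.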

[3] = test system: Cancer cell lines; test: Cytotoxicity against human Lung cancer cells; format: functional, cell-based
Procedure, shortened: (§3)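 Human tumour lines were MCF-7 (breast adenocarcinoma) and HCT (described as lung carcinoma). Cytotoxicity was read by a cell viability assay, with IC50 derived from it.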

[4] = test system: Escherichia coli; test: Antimicrobial activity against Escherichia coli ATCC 14169 at 25 ug/ml by agar diffusion method; format: functional; conditions: for zone of inhibition at 25 µg/mL: read-out: DIZ; procedure, shortened: as §2
[5] = test system: Saccharomyces cerevisiae; test: Antifungal activity against Saccharomyces cerevisiae ATCC 9080 at 25 ug/ml by agar diffusion method; format: functional; conditions: for zone of inhibition at 25 µg/mL: read-out: DIZ; procedure, shortened: as §1
[6] = test system: Bacillus pumilus; test: Antimicrobial activity against Bacillus pumilus ATCC 14884 at 25 ug/ml by agar diffusion method; format: functional; conditions: for zone of inhibition at 25 µg/mL: read-out: DIZ; procedure, shortened: as §2
[7] = test system: MCF7; test: Cytotoxicity against human MCF7 cells; format: functional, cell-based; procedure, shortened: as §3
[8] = test system: Staphylococcus aureus; test: Antimicrobial activity against Staphylococcus aureus ATCC 29737 at 25 ug/ml by agar diffusion method; format: functional; conditions: for zone of inhibition at 25 µg/mL: read-out: DIZ; procedure, shortened: as §2
[9] = test system: Staphylococcus epidermidis; test: Antimicrobial activity against Staphylococcus epidermidis ATCC 12228 at 25 ug/ml by agar diffusion method; format: functional; conditions: for zone of inhibition at 25 µg/mL: read-out: DIZ; procedure, shortened: as §2
[10] = test system: Bordetella bronchiseptica; test: Antimicrobial activity against Bordetella bronchiseptica ATCC 4617 at 25 ug/ml by agar diffusion method; format: functional; conditions: for zone of inhibition at 25 µg/mL: read-out: DIZ; procedure, shortened: as §2

Row | Molecule | diameter of the inhibition zone (DIZ) [1] | diameter of the inhibition zone (DIZ) [2] | Activity [3] | diameter of the inhibition zone (DIZ) [4] | diameter of the inhibition zone (DIZ) [5] | diameter of the inhibition zone (DIZ) [6] | Activity [7] | diameter of the inhibition zone (DIZ) [8] | diameter of the inhibition zone (DIZ) [9] | diameter of the inhibition zone (DIZ) [10] | zone of inhibition at 25 µg/mL [1] [mm] | zone of inhibition at 25 µg/mL [2] [mm] | zone of inhibition at 25 µg/mL [4] [mm] | zone of inhibition at 25 µg/mL [5] [mm] | zone of inhibition at 25 µg/mL [6] [mm] | zone of inhibition at 25 µg/mL [8] [mm] | zone of inhibition at 25 µg/mL [9] [mm] | zone of inhibition at 25 µg/mL [10] [mm] | inhibition zone (IZ) [5] [mm]
1 | CCN(CC)c1ccc2c(c1)OC(N)=C(C#N)C2c1ccc(F)cc1 (stereo unspecified) | inactive | inactive | Not toxic | inactive | inactive | inactive | Not toxic | inactive | inactive | inactive | – | – | – | – | – | – | – | – | –
2 | CCN(CC)c1ccc2c(c1)Oc1ncn(C)c(=N)c1C2c1ccc(Cl)cc1 (stereo unspecified) | – | – | – | – | – | – | – | – | – | – | 14 | 21 | 21 | 20 | 25 | 24 | 25 | 20 | –
3 | CCN(CC)c1ccc2c(c1)OC(/N=C/c1ccccc1)=C(C#N)C2c1ccc(Cl)cc1 (stereo unspecified) | inactive | inactive | – | inactive | inactive | inactive | – | inactive | inactive | inactive | – | – | – | – | – | – | – | – | –
4 | CCOC(=O)C1=C(N)Oc2cc(N(CC)CC)ccc2C1c1ccc(F)cc1 (stereo unspecified) | inactive | inactive | – | inactive | inactive | inactive | – | – | – | inactive | – | – | – | – | – | 14 | 14 | – | –
5 | CCN(CC)c1ccc2c(c1)OC(N(C(C)=O)C(C)=O)=C(C#N)C2c1ccc(Cl)cc1 (stereo unspecified) | inactive | inactive | – | inactive | inactive | inactive | – | inactive | inactive | inactive | – | – | – | – | – | – | – | – | –
6 | CCN(CC)c1ccc2c(c1)OC(N)=C(C#N)C2c1ccc(Br)cc1 (stereo unspecified) | inactive | inactive | – | inactive | inactive | inactive | – | inactive | inactive | inactive | – | – | – | – | – | – | – | – | –
7 | CCN(CC)c1ccc2c(c1)OC(N)=C(C#N)C2c1ccc(Cl)cc1 (stereo unspecified) | inactive | inactive | – | inactive | inactive | inactive | – | – | – | inactive | – | – | – | – | – | 14 | 15 | – | –
8 | CCO/C=N/C1=C(C#N)C(c2ccc(Br)cc2)c2ccc(N(CC)CC)cc2O1 (stereo unspecified) | inactive | inactive | – | inactive | inactive | inactive | – | inactive | inactive | inactive | – | – | – | – | – | – | – | – | –
9 | CCN(CC)c1ccc2c(c1)Oc1ncn(N)c(=N)c1C2c1ccc(Cl)cc1 (stereo unspecified) | – | – | – | – | – | – | – | – | – | – | 16 | 17 | 17 | 24 | 27 | 26 | 24 | 22 | –
10 | CC1(C)S[C@@H]2[C@H](NC(=O)[C@H](N)c3ccccc3)C(=O)N2[C@H]1C(=O)O [AMPICILLIN] | – | – | – | – | – | – | – | – | – | – | – | 25 | 25 | – | 20 | 26 | 25 | 24 | –
11 | CCN(CC)c1ccc2c(c1)Oc1nc(C)[nH]c(=O)c1C2c1ccc(Cl)cc1 (stereo unspecified) | inactive | inactive | – | inactive | inactive | inactive | – | inactive | inactive | inactive | – | – | – | – | – | – | – | – | –
12 | CCN(CC)c1ccc2c(c1)Oc1ncn(N)c(=N)c1C2c1ccc(Br)cc1 (stereo unspecified) | – | – | – | – | – | – | – | – | – | – | 15 | 15 | 16 | 22 | 25 | 24 | 22 | 21 | –
13 | CCN(CC)c1ccc2c(c1)Oc1ncnc(N)c1C2c1ccc(Cl)cc1 (stereo unspecified) | – | – | – | – | – | – | – | – | – | – | 15 | 21 | 20 | 20 | 25 | 25 | 24 | 21 | –
14 | CCN(CC)c1ccc2c(c1)OC(/N=C/N)=C(C#N)C2c1ccc(Cl)cc1 (stereo unspecified) | inactive | inactive | – | inactive | inactive | inactive | – | inactive | inactive | inactive | – | – | – | – | – | – | – | – | –
15 | CCO/C=N/C1=C(C#N)C(c2ccc(Cl)cc2)c2ccc(N(CC)CC)cc2O1 (stereo unspecified) | inactive | inactive | – | inactive | inactive | inactive | – | inactive | inactive | inactive | – | – | – | – | – | – | – | – | –
16 | CCOC(=O)C1=C(N)Oc2cc(N(CC)CC)ccc2C1c1ccc(Cl)cc1 (stereo unspecified) | inactive | inactive | – | inactive | inactive | inactive | – | inactive | inactive | inactive | – | – | – | – | – | – | – | – | –
17 | CCN(CC)c1ccc2c(-c3ccc(Cl)cc3)c(C#N)c(=O)oc2c1 | inactive | inactive | – | inactive | inactive | inactive | – | inactive | inactive | inactive | – | – | – | – | – | – | – | – | –
18 | CCOC(=O)C1=C(N)Oc2cc(N(CC)CC)ccc2C1c1ccc(Br)cc1 (stereo unspecified) | inactive | inactive | Not toxic | inactive | inactive | inactive | Not toxic | inactive | inactive | inactive | – | – | – | – | – | – | – | – | –
19 | NYSTATIN | – | – | – | – | – | – | – | – | – | – | – | – | – | – | – | – | – | – | 24
20 | CCN(CC)c1ccc2c(-c3ccc(Br)cc3)c(C#N)c(=O)oc2c1 | inactive | inactive | – | inactive | inactive | inactive | – | inactive | inactive | inactive | – | – | – | – | – | – | – | – | –
21 | CCN(CC)c1ccc2c(-c3ccc(F)cc3)c(C#N)c(=O)oc2c1 | inactive | inactive | – | inactive | inactive | inactive | – | – | – | inactive | – | – | – | – | – | 13 | 14 | – | –
22 | CCN(CC)c1ccc2c(c1)OC(/N=C/N(C)C)=C(C#N)C2c1ccc(Cl)cc1 (stereo unspecified) | inactive | inactive | – | inactive | inactive | inactive | – | inactive | inactive | inactive | – | – | – | – | – | – | – | – | –
